Data: ChEMBL document CHEMBL1127085, “Derivatives of 2-(dipropylamino)tetralin: effect of the C8-substituent on the interaction with 5-HT1A receptors” (J Med Chem, 1993)

Columns and labels:
[1] = molecular target: T1, 5-hydroxytryptamine receptor 1A (Rattus norvegicus) (UniProt P19327); experiment: Induction of clear-cut 5-HT motor syndrome in normal rats at the dose of 32 micro mol/kg; assay type: functional
T1 sequence (whole entry): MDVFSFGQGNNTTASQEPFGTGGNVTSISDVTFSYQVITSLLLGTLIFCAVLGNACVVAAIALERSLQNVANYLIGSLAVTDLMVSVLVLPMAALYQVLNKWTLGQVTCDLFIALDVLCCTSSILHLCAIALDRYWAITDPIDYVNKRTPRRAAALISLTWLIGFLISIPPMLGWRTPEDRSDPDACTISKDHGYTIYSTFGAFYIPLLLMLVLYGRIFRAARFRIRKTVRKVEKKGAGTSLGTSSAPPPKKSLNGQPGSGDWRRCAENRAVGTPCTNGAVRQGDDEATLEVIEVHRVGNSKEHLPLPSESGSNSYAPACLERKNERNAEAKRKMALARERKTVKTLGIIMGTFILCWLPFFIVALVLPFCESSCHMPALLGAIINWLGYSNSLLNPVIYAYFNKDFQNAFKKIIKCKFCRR

[2] = molecular target: T1, 5-hydroxytryptamine receptor 1A (Rattus norvegicus); experiment: Induction of clear-cut 5-HT motor syndrome in reserpine (5 mg/kg, sc) pretreated rats at the dose of 32 micro mol/kg; assay type: functional, organism-based
[3] = molecular target: T1, 5-hydroxytryptamine receptor 1A (Rattus norvegicus); experiment: Number of rats displaying the 5-HT syndrome or leaving the cage out of the number of rats tested; assay type: functional
Rattus norvegicus [4] = experiment: Change in body temperature of rats upon administration after 30 minutes; assay type: functional
Summary of the method: (§1)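 Colonic temperature taken with an electrical thermometer probe 3.5 cm deep, before and 30 min after sc injection in saline. Change reported in °C as mean ± SEM; animal numbers as in the cage-leaving test. ANOVA with Tukey test.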

[5] = molecular target: T1, 5-hydroxytryptamine receptor 1A (Rattus norvegicus); experiment: Antagonistic effect on 5-HT syndrome or behavior of rat induced by (R)-1 at the dose of 32 and 1.0 umol/kg of compound (R)-1; assay type: functional
Summary of the method: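 Compound (32 µmol/kg sc) or saline injected 10 min before (R)-8-OH-DPAT (1.0 µmol/kg sc). Flat body posture, forepaw treading and hindlimb abduction scored during 30 min of observation. Results as number of rats showing the behaviour out of number tested; Fisher's exact probability test.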

[6] = molecular target: T1, 5-hydroxytryptamine receptor 1A (Rattus norvegicus); experiment: 5-HT (serotonin) turnover in rat hippocampus; assay type: functional, tissue-based
Summary of the method: (§2)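 Rats given compound sc in 0.9% NaCl (screening dose typically 32 µmol/kg); decapitated about 30 min after dosing. Hippocampus and corpus striatum dissected and frozen. Perchloric acid homogenates analysed by HPLC with electrochemical detection. Turnover taken as 5-HIAA/5-HT or DOPAC/DA, expressed as percent of saline control. Means ± SEM; n = 5-7 controls, 4-6 treated. ANOVA with Tukey test.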

[7] = molecular target: T2, Dopamine receptor (Rattus norvegicus) (UniProt P25115+P19020+P30729+P18901+P61169); experiment: Dopamine (DA) turnover in rat corpus striatum; assay type: functional, tissue-based; summary of the method: as §2
Rattus norvegicus [8] = experiment: Antagonistic effect on body temperature of rat induced by (R)-1 at the dose of 32 and 1.0 umol/kg of compound (R)-1; assay type: functional
Summary of the method: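 Compound (32 µmol/kg sc) or saline injected 10 min before (R)-8-OH-DPAT (1.0 µmol/kg sc). Colonic temperature taken before injection and 30 min later; result is the change from the preinjection value. One-way ANOVA with Tukey HSD test.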

[9] = molecular target: T1, 5-hydroxytryptamine receptor 1A (Rattus norvegicus); experiment: 5-HT (serotonin) turnover in rat hippocampus (p<0.01); assay type: functional, tissue-based
Summary of the method: (§3)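 Rats dosed sc (screening dose typically 32 µmol/kg, in 0.9% NaCl, 2 mL/kg); decapitated 5-10 min after the 30-min rating, […]. Hippocampus dissected and frozen. 5-HIAA/5-HT ratio measured by HPLC with electrochemical detection (+0.85 V) after perchloric acid homogenisation. Reported as percent of saline control, mean ± SEM, n = 4-6 per group; ANOVA with Tukey test.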

Rattus norvegicus [10] = experiment: Induction of clear-cut 5-HT motor syndrome in normal rats at the dose of 32 umol/kg; assay type: functional
Rattus norvegicus [11] = experiment: Change in body temperature of rats upon administration after 30 minutes (p<0.01); assay type: functional; summary of the method: as §1
Rattus norvegicus [12] = species on record: Rattus norvegicus; experiment: Dopamine (DA) turnover in rat corpus striatum (p<0.01); assay type: functional; summary of the method: as §2
[13] = molecular target: T2, Dopamine receptor (Rattus norvegicus); experiment: Effect of accumulation of DOPA in rat striatum at the dose of 32 umol/kg; assay type: functional, tissue-based
Summary of the method: (§4)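 Test compound given sc in 0.9% NaCl. NSD 1015 (287 µmol/kg sc) given 30 min later to inhibit aromatic L-amino acid decarboxylase; rats decapitated after a further 30 min. Hippocampus and striatum stored at -40 °C for up to 1 week. Perchloric acid homogenates with α-methyl-5-hydroxytryptophan internal standard; 5-HTP and DOPA measured by HPLC-EC. Percent of control, means ± SEM; ANOVA with Tukey test.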

[14] = molecular target: T1, 5-hydroxytryptamine receptor 1A (Rattus norvegicus); experiment: 5-HT (serotonin) turnover in rat hippocampus (p<0.05); assay type: functional, tissue-based; summary of the method: as §3
[15] = molecular target: T3, 5-hydroxytryptamine receptor 1A (Rattus norvegicus, UniProt P19327); experiment: Binding affinity of 5-hydroxytryptamine 1A receptor using [3H]-8-OH-DPAT as radioligand.
T3 sequence (P19327 whole entry): T1 sequence (whole entry)
Summary of the method: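 Membranes from cortex and hippocampus of male Sprague-Dawley rats, pooled from at least six rats, preincubated with 10 µM pargyline. Assay used 2 nM [3H]-8-OH-DPAT, test compound at 1-300 nM and 5 mg/mL tissue in 50 mM Tris-HCl with 4.0 mM CaCl2 and 5.7 mM ascorbate, pH 7.5. Incubated 10 min at 37 °C, filtered on GF/B, scintillation counted.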

[16] = molecular target: T1, 5-hydroxytryptamine receptor 1A (Rattus norvegicus); experiment: Effect of 5-HT accumulation in rat hippocampus at the dose of 32 umol/kg (p<0.01); assay type: functional, tissue-based; summary of the method: as §4
[17] = molecular target: T1, 5-hydroxytryptamine receptor 1A (Rattus norvegicus); experiment: Induction of clear-cut 5-HT motor syndrome in reserpine (5 mg/Kg, sc) pretreated rats at the dose of 32 uM/Kg; assay type: functional, organism-based
Rattus norvegicus [18] = experiment: Induction of clear-cut 5-HT motor syndrome in reserpine (5 mg/kg, sc) pretreated rats at the dose of 10 micro mol/kg; assay type: functional
Rattus norvegicus [19] = experiment: Induction of clear-cut 5-HT motor syndrome in normal rats at the dose of 10 uM/Kg; assay type: functional
Rattus norvegicus [20] = experiment: Induction of clear-cut 5-HT motor syndrome in reserpine (5 mg/Kg, sc) pretreated rats at the dose of 10 uM/Kg; assay type: functional
Rattus norvegicus [21] = experiment: Induction of clear-cut 5-HT motor syndrome in normal rats at the dose of 1 uM/Kg; assay type: functional
Rattus norvegicus [22] = experiment: Induction of clear-cut 5-HT motor syndrome in reserpine (5 mg/Kg, sc) pretreated rats at the dose of 1 uM/Kg; assay type: functional
Rattus norvegicus [23] = experiment: Induction of clear-cut 5-HT motor syndrome in normal rats at the dose of 32 uM/Kg; assay type: functional

| Compound | Behavioral effect [2] | No. of rats [3] | Temperature (Rattus norvegicus [4]) | Turnover [6] | Turnover [7] | Ki [15] | also measured |
| --- | --- | --- | --- | --- | --- | --- | --- |
| CCCN(CCC)[C@H]1CCc2cccc(-c3ccccc3)c2C1 | 0 | 4 | 0.6 | 98 | 99 |  | Behavioral effect [1]: 0; Effect [5]: 4; Temperature (Rattus norvegicus [8]): -2.58 |
| CCCN(CCC)[C@@H]1CCc2ccccc2C1 | 4 | 4 |  |  |  |  | Turnover [9]: 51; Behavioral effect (Rattus norvegicus [10]): 4; Temperature (Rattus norvegicus [11]): -1.4; Turnover (Rattus norvegicus [12]): 77 |
| CCCN(CCC)[C@H]1CCc2cccc(CO)c2C1 | 0 | 0 | -2.2 |  | 121 | 130 nM | Behavioral effect [1]: 4; Accumulation [13]: 101; Turnover [14]: 75; Accumulation [16]: 58 |
| CCCCC(=O)c1cccc2c1CC(N(CCC)CCC)CC2 (racemic) |  |  |  |  |  | 19 nM | Behavioral effect [17]: 4 |
| C#Cc1cccc2c1CC(N(CCC)CCC)CC2 (racemic) |  |  |  |  |  | 4 nM | Behavioral effect (Rattus norvegicus [18]): 1 |
| CCCN(CCC)C1CCc2cccc(C#N)c2C1 (racemic) |  |  |  |  |  | 26 nM | Behavioral effect [17]: 3 |
| CCCN(CCC)[C@H]1CCc2cccc(C(=O)OC)c2C1 |  | 0 | -2.5 | 59 | 98 |  | Behavioral effect (Rattus norvegicus [19]): 4; Behavioral effect (Rattus norvegicus [20]): 4 |
| CCCN(CCC)[C@H]1CCc2ccccc2C1 | 0 | 5 |  | 104 |  |  | Behavioral effect [1]: 5; Temperature (Rattus norvegicus [11]): -1.6; Turnover (Rattus norvegicus [12]): 62 |
| CCCN(CCC)[C@H]1CCc2cccc(C)c2C1 | 0 | 0 |  | 79 | 80 |  | Behavioral effect [1]: 4; Accumulation [13]: 119; Temperature (Rattus norvegicus [11]): -2.3; Accumulation [16]: 64 |
| C#Cc1cccc2c1C[C@@H](N(CCC)CCC)CC2 | 4 | 0 |  |  | 82 | 16 nM | Behavioral effect [1]: 4; Accumulation [13]: 95; Turnover [9]: 66; Temperature (Rattus norvegicus [11]): -2.8; Accumulation [16]: 31 |
| CCCN(CCC)[C@H]1CCc2cccc(OC)c2C1 |  | 0 | -1.5 |  | 79 |  | Behavioral effect [1]: 4; Turnover [14]: 80 |
| CCCN(CCC)C1CCc2cccc(C(N)=O)c2C1 (racemic) |  |  |  |  |  | 6 nM | Behavioral effect [17]: 4 |
| CCCN(CCC)[C@H]1CCc2cccc(C(C)=O)c2C1 |  | 0 | -2.1 | 71 | 111 |  | Behavioral effect (Rattus norvegicus [21]): 4; Behavioral effect (Rattus norvegicus [22]): 4 |
| CCCN(CCC)[C@@H]1CCc2cccc(C(C)=O)c2C1 |  | 0 | -2.8 | 68 | 106 |  | Behavioral effect (Rattus norvegicus [21]): 4; Behavioral effect (Rattus norvegicus [22]): 4 |
| CCCN(CCC)C1CCc2cccc(C(=O)c3ccccc3)c2C1 (racemic) |  |  |  |  |  | 2.8 nM |  |
| CCCN(CCC)[C@@H]1CCc2cccc(-c3ccccc3)c2C1 | 0 | 3 |  | 98 | 85 |  | Behavioral effect [1]: 0; Temperature (Rattus norvegicus [11]): 0.3; Effect [5]: 4; Temperature (Rattus norvegicus [8]): -3.68 |
| CCCN(CCC)[C@H]1CCc2cccc(OS(=O)(=O)C(F)(F)F)c2C1 |  | 1 | 0.5 | 84 | 104 |  | Behavioral effect (Rattus norvegicus [10]): 0; Effect [5]: 4; Temperature (Rattus norvegicus [8]): -3.18 |
| CCCN(CCC)C1CCc2cccc(C(C)=O)c2C1 (racemic) |  |  |  |  |  | 0.9 nM | Behavioral effect (Rattus norvegicus [22]): 4 |
| CCCN(CCC)C1CCc2cccc(C)c2C1 (racemic) |  |  |  |  |  | 42 nM |  |
| CCCN(CCC)[C@H]1CCc2cccc(C#N)c2C1 |  |  |  |  |  | 37 nM | Behavioral effect [17]: 4 |
| CCCN(CCC)C1CCc2cccc(-c3ccccc3)c2C1 (racemic) | 0 |  |  |  |  | 12 nM |  |
| CCCN(CCC)[C@@H]1CCc2cccc(C(=O)OC)c2C1 |  | 0 | -2.3 | 63 | 90 |  | Behavioral effect (Rattus norvegicus [19]): 4; Behavioral effect (Rattus norvegicus [20]): 4 |
| CCCN(CCC)[C@@H]1CCc2cccc(C#N)c2C1 |  |  |  |  |  | 19 nM | Behavioral effect (Rattus norvegicus [20]): 3 |
| CCCN(CCC)C1CCc2cccc(OS(=O)(=O)C(F)(F)F)c2C1 (racemic) | 0 |  |  |  |  |  |  |
| CCCN(CCC)[C@@H]1CCc2cccc(C(=O)c3ccccc3)c2C1 |  | 0 | -3.3 | 74 | 122 | 4.6 nM | Accumulation [13]: 69; Behavioral effect [17]: 4; Behavioral effect (Rattus norvegicus [23]): 4; Accumulation [16]: 56 |
